{"data": "Assay results of several laboratories", "BCHE": "Cholinesterase (BCHE, Equus caballus, UniProt P81908)", "SLC6A4": "Sodium-dependent serotonin transporter (SLC6A4, Homo sapiens, UniProt P31645)", "note": "Lines come from different studies, so protocols differ."}
{"Structure (SMILES)": "CC=C1[C@H]2C=C(C)C[C@]1(N(C)C)c1ccc(=O)n(C)c1C2", "target": "BCHE", "test": "enzyme activity, inhibitor, Ellman", "IC50": "259 µM"}
{"Structure (SMILES)": "COC(=O)[C@H](CCC(=O)Nc1cccc2c1ccn2Cc1cccc(C(N)=O)c1)NC(=O)OCc1ccccc1", "target": "NAD-dependent protein deacetylase sirtuin-3, mitochondrial (SIRT3, Homo sapiens, UniProt Q9NTG7)", "test": "enzyme activity, inhibitor", "IC50": "3.6 µM"}
{"Structure (SMILES)": "NC(N)=S", "target": "Urease (Canavalia ensiformis, UniProt P07374)", "test": "enzyme activity, inhibitor", "IC50": "8.83 µM"}
{"Structure (SMILES)": "CC=C1[C@H]2C=C(C)C[C@]1(N)c1cc(OCC)c(=O)[nH]c1C2", "target": "BCHE", "test": "enzyme activity, inhibitor, Ellman", "IC50": "253 µM"}
{"Structure (SMILES)": "Clc1ccc2c(C3=CCN(CC[C@@H]4CNc5ccccc54)CC3)c[nH]c2c1", "target": "SLC6A4", "test": "ligand displacement, radioligand", "conditions": "cell membranes", "IC50": "0.205 µM"}
{"Structure (SMILES)": "O=C(CNC(=S)NN=Cc1ccc([N+](=O)[O-])cc1)c1ccc(Cl)cc1", "target": "BCHE", "test": "enzyme activity, inhibitor, Ellman", "IC50": "425 µM"}
{"Structure (SMILES)": "CC=C1[C@H]2C=C(C)C[C@]1(N)c1cc(OCCCC)c(=O)[nH]c1C2", "target": "BCHE", "test": "enzyme activity, inhibitor, Ellman", "IC50": "16.9 µM"}
{"Structure (SMILES)": "O=P(O)(O)Oc1ccccc1OP(=O)(O)O", "target": "Signal transducer and activator of transcription 5A, SH2 (Homo sapiens, UniProt P42229)", "test": "ligand displacement, FP", "IC50": "69 µM"}
{"Structure (SMILES)": "CC=C1[C@H]2C=C(C)C[C@]1(N)c1cc(C#N)c(=O)[nH]c1C2", "target": "BCHE", "test": "enzyme activity, inhibitor, Ellman", "IC50": "1050 µM"}
{"Structure (SMILES)": "C[C@H](N)Cn1ncc2ccc3c(c21)CCCO3", "target": "D(1A) dopamine receptor (DRD1, Homo sapiens, UniProt P21728)", "test": "ligand displacement, radioligand", "IC50": "138 µM"}
{"Structure (SMILES)": "C#CCN(C)c1nc(NCCCC2CCN(Cc3ccccc3)CC2)c(C#N)cc1C#N", "target": "BCHE", "test": "enzyme activity, inhibitor, Ellman", "IC50": "1.19 µM"}
{"Structure (SMILES)": "Clc1ccc2c(C3CCN(CCc4c[nH]c5ccccc45)CC3)c[nH]c2c1", "target": "SLC6A4", "test": "ligand displacement, radioligand", "conditions": "cell membranes", "IC50": "0.0021 µM"}
{"Structure (SMILES)": "O=C(CNC(=S)NN=Cc1ccc([N+](=O)[O-])cc1)c1ccc([N+](=O)[O-])cc1", "target": "BCHE", "test": "enzyme activity, inhibitor, Ellman", "IC50": "326 µM"}
{"Structure (SMILES)": "C[C@@H](O)[C@@H]1NC(=O)[C@H](CCCCN)NC(=O)[C@@H](Cc2c[nH]c3ccccc23)NC(=O)[C@H](Cc2ccc(O)cc2)NC(=O)[C@@H](NC(=O)[C@@H](Cc2ccccc2)NC(=O)CCC(C(=O)O)N2CCN(C(CCC(=O)O)C(=O)O)CCN(C(CCC(=O)O)C(=O)O)CC2)CSSC[C@@H](C(=O)N[C@H](CO)[C@@H](C)O)NC1=O (some centres unmarked)", "target": "Somatostatin receptor type 2 (Rattus norvegicus, UniProt P30680)", "test": "ligand displacement, radioligand", "IC50": "0.125 µM"}
